The source made the active and inactive calls. The rule behind the calls is not given here.
Key:
[1] = Antitumor activity against human Calu3 cells xenografted in BALB/cA mouse assessed as tumor growth inhibition at 100 mg/kg, po; assay type: functional; settings: Calu-3, read-out: TGI
Summary of the method: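 Female BALB/cA nude mice, 6–7 weeks old, implanted s.c. on midright side with 2×10^6 Calu-3 cells in 0.2 ml PBS. Grouped at 60–150 mm³ tumour volume (6 per treated group, 12 vehicle). Oral dosing in 0.5% CMC with 0.1% Tween-80. Caliper volume = L×W²×0.5; inhibition = (1 − T/C)×100% on relative tumour volume; weight tracked for 21 d.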

cells = settings: Homo sapiens, SK-OV-3, 72 h
[2] = biological target: Receptor tyrosine-protein kinase erbB-2 (Homo sapiens, UniProt P04626); settings: BT-474, 0.001 to 1 uM
[3] = AUC (0 to 24 hrs) in Beagle dog at 240 mg/kg, po dosed for 14 days by LC/MS/MS method; assay type: ADME, organism-based, Canis lupus familiaris; set-up: time < 24 hr, dose 240 mg/kg, route oral; settings: plasma
Summary of the method: (§1)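 Beagle dogs (n = 6) dosed by oral gavage at 240 mg/kg daily for 14 consecutive days. Blood taken predose and at 0.25–24 h on days 1 and 14, plasma stored at −20 °C, analysed by validated LC/MS/MS. Half-life and AUC by model-independent methods; Cmax and MRT read from concentration–time data.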

[4] = biological target: T1, Vascular endothelial growth factor receptor 2 (Homo sapiens, UniProt P35968); assay: Inhibition of KDR (unknown origin) by ELISA method
T1 sequence (P35968 whole entry): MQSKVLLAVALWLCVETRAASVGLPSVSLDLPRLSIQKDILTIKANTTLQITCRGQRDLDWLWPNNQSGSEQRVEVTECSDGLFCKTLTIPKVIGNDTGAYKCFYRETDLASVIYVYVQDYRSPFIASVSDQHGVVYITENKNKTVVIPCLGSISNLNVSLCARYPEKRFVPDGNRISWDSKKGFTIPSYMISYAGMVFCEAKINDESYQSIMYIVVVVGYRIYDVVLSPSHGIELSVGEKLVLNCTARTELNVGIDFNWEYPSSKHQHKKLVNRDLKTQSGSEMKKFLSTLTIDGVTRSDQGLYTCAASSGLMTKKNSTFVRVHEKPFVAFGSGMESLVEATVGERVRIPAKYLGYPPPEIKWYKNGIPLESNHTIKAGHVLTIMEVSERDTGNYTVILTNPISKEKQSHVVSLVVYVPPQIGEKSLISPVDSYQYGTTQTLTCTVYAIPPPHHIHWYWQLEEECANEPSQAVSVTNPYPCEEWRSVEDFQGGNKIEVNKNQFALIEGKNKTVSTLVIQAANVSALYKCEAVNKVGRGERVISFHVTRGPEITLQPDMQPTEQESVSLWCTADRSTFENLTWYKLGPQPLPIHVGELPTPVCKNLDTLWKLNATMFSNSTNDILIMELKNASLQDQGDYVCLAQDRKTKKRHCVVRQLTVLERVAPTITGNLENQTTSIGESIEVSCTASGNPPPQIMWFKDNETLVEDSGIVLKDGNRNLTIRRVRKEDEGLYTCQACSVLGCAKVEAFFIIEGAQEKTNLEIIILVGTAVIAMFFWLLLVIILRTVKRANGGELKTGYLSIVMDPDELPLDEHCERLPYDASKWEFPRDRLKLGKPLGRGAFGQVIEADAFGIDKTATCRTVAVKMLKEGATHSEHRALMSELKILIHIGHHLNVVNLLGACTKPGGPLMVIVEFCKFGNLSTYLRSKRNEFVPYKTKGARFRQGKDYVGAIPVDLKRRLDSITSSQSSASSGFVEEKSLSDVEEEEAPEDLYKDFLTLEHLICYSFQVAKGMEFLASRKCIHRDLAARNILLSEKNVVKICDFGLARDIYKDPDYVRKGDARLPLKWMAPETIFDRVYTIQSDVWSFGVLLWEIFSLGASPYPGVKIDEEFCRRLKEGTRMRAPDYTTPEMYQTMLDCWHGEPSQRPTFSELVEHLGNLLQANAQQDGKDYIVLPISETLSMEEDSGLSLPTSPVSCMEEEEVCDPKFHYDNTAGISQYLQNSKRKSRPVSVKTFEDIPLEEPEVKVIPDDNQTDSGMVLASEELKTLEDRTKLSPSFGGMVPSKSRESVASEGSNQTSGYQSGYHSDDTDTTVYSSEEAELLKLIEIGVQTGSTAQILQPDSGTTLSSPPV
Summary of the method: (§2)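 Phosphotyrosine ELISA with purified kinase (20 ng) and 5 µM ATP in buffer (50 mM HEPES pH 7.4, 20 mM MgCl2, 0.1 mM MnCl2, 0.2 mM Na3VO4, 1 mM DTT), 1 h at 37 °C, DMSO ≤1%. Detection by PY99 antibody, then HRP anti-mouse IgG with o-phenylenediamine, A490. IC50 by Logit from at least three independent tests.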

[5] = biological target: Mast/stem cell growth factor receptor Kit (Homo sapiens, UniProt P10721); assay: Inhibition of c-KIT phosphorylation (unknown origin) expressed in human NCI-H526 cells at 0.001 to 1 uM incubated for 2 hrs by Western blot method; assay type: cell-based
Mast/stem cell growth factor receptor Kit, sequence (P10721 whole entry): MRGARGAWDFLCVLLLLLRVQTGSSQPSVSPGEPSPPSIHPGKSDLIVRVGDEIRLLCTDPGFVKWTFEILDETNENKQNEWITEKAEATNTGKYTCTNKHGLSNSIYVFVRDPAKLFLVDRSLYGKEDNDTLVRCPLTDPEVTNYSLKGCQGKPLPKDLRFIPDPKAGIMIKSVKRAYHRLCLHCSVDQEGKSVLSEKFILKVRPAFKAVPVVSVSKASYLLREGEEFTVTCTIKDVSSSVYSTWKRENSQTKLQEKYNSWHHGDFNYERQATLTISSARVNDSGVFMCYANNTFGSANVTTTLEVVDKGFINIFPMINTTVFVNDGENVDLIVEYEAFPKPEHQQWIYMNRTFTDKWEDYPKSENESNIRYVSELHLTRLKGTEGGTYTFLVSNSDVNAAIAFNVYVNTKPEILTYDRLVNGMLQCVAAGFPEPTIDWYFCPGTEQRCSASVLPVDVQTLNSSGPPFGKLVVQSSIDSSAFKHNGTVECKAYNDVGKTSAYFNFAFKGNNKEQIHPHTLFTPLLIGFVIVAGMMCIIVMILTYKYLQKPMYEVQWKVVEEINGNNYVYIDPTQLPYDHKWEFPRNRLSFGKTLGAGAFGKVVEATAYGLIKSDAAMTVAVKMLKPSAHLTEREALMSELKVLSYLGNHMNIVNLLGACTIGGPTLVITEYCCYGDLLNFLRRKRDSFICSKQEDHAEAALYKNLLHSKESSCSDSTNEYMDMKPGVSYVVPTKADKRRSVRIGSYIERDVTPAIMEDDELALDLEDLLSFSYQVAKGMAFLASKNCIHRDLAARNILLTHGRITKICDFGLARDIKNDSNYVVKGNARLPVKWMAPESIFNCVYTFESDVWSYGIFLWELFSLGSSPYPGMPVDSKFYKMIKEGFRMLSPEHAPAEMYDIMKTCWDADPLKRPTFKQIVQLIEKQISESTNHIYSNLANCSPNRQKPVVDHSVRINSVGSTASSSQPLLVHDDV
Summary of the method: (§3)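 Cells grown to half-confluence and serum-starved 24 h, then treated 2 h at 0.001, 0.01, 0.1 and 1 µM. Afterwards stimulated at 37 °C with 20 ng/ml SCF-1, PDGF-BB or VEGF as appropriate to the receptor. Phosphorylation assessed by western blot.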

[6] = biological target: T2, Epidermal growth factor receptor (Homo sapiens, UniProt P00533); settings: A-431, 0.001 to 1 uM
T2 sequence (P00533 whole entry): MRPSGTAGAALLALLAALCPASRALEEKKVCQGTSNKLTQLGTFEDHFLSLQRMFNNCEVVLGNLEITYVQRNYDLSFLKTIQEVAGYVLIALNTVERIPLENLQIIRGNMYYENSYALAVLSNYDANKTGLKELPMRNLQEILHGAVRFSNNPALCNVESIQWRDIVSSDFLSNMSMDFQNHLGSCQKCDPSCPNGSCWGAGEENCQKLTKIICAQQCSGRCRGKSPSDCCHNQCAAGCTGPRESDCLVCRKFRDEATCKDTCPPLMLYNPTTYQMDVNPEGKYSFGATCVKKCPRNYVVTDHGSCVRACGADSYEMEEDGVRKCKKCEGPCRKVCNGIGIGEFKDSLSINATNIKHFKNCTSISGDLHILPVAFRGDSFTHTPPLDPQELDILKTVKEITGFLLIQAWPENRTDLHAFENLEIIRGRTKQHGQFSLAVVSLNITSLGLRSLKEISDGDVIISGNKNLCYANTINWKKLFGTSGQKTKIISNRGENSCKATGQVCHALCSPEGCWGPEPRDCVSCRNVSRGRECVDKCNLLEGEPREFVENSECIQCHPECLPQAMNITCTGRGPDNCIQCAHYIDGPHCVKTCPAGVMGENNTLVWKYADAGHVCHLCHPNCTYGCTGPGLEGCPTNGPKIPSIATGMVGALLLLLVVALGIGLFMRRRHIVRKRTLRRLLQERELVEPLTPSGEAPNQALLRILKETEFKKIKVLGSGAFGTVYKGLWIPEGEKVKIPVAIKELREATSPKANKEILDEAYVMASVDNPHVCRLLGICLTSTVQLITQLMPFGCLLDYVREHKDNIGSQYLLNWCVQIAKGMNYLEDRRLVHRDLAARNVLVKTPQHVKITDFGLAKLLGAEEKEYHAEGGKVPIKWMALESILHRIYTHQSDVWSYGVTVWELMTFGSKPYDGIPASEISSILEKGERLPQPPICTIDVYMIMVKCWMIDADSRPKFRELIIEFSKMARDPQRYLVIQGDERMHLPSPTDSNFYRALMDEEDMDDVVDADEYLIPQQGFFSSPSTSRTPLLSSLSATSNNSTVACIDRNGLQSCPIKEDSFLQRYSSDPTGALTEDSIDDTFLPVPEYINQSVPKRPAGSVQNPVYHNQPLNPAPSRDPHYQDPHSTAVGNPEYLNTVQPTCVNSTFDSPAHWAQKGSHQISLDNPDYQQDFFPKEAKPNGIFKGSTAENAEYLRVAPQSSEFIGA

BT-474 [7] = assay: Induction of cell cycle arrest in human BT474 cells assessed as accumulation at S phase at 0.001 uM incubated for 12 hrs by propidium iodide staining based flow cytometry (reference value: 19%); assay type: functional
BT-474 [8] = assay: Induction of apoptosis in human BT474 cells at 0.1 uM incubated for 12 hrs by propidium iodide staining based flow cytometry (reference value: 1%); assay type: functional
[9] = Cmax in Beagle dog at 240 mg/kg, po administered as single dose measured after 0.25 to 24 hrs post dose by LC/MS/MS method; assay type: ADME, organism-based, Canis lupus familiaris; set-up: dose 240 mg/kg, route oral; settings: in vivo
Summary of the method: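 Single oral gavage of 240 mg/kg to beagle dogs (n = 6). Blood sampled at 0.25–24 h, kept on ice, centrifuged within 1 h (1000 × g, 4 °C, 15 min), plasma stored at −20 °C. Drug quantified by validated LC/MS/MS. AUC0–24 from non-compartmental analysis; Cmax and MRT taken directly from concentration–time data.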

BT-474 [10] = assay: Induction of apoptosis in human BT474 cells at 0.01 uM incubated for 12 hrs by propidium iodide staining based flow cytometry (reference value: 1%); assay type: functional
BT-474 [11] = assay: Induction of cell cycle arrest in human BT474 cells assessed as accumulation at G1 phase at 1 uM incubated for 12 hrs by propidium iodide staining based flow cytometry (reference value: 67%); assay type: functional
BT-474 [12] = assay: Induction of cell cycle arrest in human BT474 cells assessed as accumulation at G1 phase at 0.001 uM incubated for 12 hrs by propidium iodide staining based flow cytometry (reference value: 67%); assay type: functional
[13] = biological target: Platelet-derived growth factor receptor beta (Homo sapiens, UniProt P09619); assay: Inhibition of PDGFRbeta (unknown origin) by ELISA method; summary of the method: as §2
Platelet-derived growth factor receptor beta, sequence (P09619 whole entry): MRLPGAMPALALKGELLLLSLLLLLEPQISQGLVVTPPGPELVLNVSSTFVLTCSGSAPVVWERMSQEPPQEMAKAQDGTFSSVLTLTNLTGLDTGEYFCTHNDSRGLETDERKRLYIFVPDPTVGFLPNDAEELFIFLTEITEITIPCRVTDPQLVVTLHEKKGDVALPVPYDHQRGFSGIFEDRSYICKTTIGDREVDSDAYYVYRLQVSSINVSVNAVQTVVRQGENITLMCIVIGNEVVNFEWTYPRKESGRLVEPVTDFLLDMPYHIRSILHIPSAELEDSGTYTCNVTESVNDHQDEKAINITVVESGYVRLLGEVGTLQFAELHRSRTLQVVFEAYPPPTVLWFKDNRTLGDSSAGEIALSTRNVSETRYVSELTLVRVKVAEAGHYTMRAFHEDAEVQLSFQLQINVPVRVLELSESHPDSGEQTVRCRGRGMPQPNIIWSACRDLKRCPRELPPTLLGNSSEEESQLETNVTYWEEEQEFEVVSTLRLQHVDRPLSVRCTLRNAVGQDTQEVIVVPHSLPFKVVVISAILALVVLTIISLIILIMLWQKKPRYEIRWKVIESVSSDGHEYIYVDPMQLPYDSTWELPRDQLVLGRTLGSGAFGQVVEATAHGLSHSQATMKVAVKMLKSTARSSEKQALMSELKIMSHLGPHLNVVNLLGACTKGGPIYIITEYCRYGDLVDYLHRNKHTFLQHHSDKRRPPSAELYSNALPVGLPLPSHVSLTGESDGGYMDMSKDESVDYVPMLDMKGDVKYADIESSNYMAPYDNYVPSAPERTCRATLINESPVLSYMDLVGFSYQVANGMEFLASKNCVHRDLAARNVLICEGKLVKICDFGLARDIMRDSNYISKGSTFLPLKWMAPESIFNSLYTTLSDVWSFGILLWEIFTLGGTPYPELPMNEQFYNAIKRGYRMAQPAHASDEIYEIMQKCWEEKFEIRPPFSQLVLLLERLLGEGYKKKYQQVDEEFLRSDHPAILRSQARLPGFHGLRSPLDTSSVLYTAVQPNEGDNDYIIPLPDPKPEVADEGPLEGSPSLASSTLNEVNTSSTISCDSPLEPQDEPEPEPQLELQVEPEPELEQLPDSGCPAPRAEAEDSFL

BT-474 [14] = assay: Induction of apoptosis in human BT474 cells at 1 uM incubated for 12 hrs by propidium iodide staining based flow cytometry (reference value: 1%); assay type: functional
[15] = Clearance in Beagle dog at 240 mg/kg, po dosed for 14 days by LC/MS/MS method; assay type: ADME, organism-based, Canis lupus familiaris; set-up: dose 240 mg/kg, route oral; settings: in vivo; summary of the method: as §1
[16] = biological target: T1, Vascular endothelial growth factor receptor 2; assay: Inhibition of KDR phosphorylation (unknown origin) expressed in human HUVEC at 0.001 to 1 uM incubated for 2 hrs by Western blot method; assay type: cell-based; summary of the method: as §3
A-431 = assay: Cytotoxicity against human A431 cells assessed as inhibition of cell growth after 72 hrs by sulforhodamine B assay; assay type: functional, cell-based; settings: A-431, 72 h
Summary of the method: (§4)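 Cells grown in RPMI-1640 with 5% FBS and plated at 5.0×10^4/ml. Next day exposed to 0.5–5000 ng/ml for 3 days. Survival read by sulforhodamine B staining. IC50 taken from growth curves; mean of at least three determinations.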

[17] = Cytotoxicity against human SKBR3 cells assessed as inhibition of cell growth after 72 hrs by sulforhodamine B assay; assay type: functional, cell-based; settings: SK-BR-3, 72 h; summary of the method: as §4
[18] = biological target: T2, Epidermal growth factor receptor; settings: A-431, 0.001 to 1 uM; remark: listed apart in the source
BT-474 [19] = assay: Cytotoxicity against human BT474 cells assessed as inhibition of cell growth after 72 hrs by sulforhodamine B assay; assay type: functional, cell-based; settings: BT-474, 72 h; summary of the method: as §4
BT-474 [20] = assay: Induction of cell cycle arrest in human BT474 cells assessed as accumulation at G2/M phase at 1 uM incubated for 12 hrs by propidium iodide staining based flow cytometry (reference value: 14%); assay type: functional
[21] = AUC (0 to infinity) in Beagle dog at 240 mg/kg, po dosed for 14 days by LC/MS/MS method; assay type: ADME, organism-based, Canis lupus familiaris; set-up: time infinity, dose 240 mg/kg, route oral; settings: plasma; summary of the method: as §1
BT-474 [22] = assay: Induction of cell cycle arrest in human BT474 cells assessed as accumulation at S phase at 10 uM incubated for 12 hrs by propidium iodide staining based flow cytometry (reference value: 19%); assay type: functional
Mus musculus = assay: Toxicity in human Calu3 cells xenografted BALB/cA mouse assessed as body weight loss at 100 mg/kg, po measured every other day for 21 days; assay type: organism-based, Calu-3; set-up: dose 100 mg/kg, route oral; settings: in vivo, 504 h
Summary of the method: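 Female BALB/cA nude mice, 6–7 weeks old, implanted s.c. on the mid-right flank with 2×10^6 Calu-3 cells in 0.2 ml PBS. At 60–150 mm³ tumour volume, mice randomised into six per treatment group (twelve vehicle controls). Oral dosing in 0.5% CMC aqueous solution with 0.1% Tween-80. Body weight recorded every other day for 21 d.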

[23] = Mean residence time in Beagle dog at 240 mg/kg, po dosed for 14 days by LC/MS/MS method; assay type: ADME, organism-based, Canis lupus familiaris; set-up: dose 240 mg/kg, route oral; settings: in vivo; summary of the method: as §1
BT-474 [24] = assay: Induction of cell cycle arrest in human BT474 cells assessed as accumulation at G1 phase at 0.1 uM incubated for 12 hrs by propidium iodide staining based flow cytometry (reference value: 67%); assay type: functional

IC50 (cells): 440 nM
inhibition [2]: Dose-dependent effect
AUC at 24 h [3]: 29800 ng·h/mL
IC50 [4]: > 200000 nM
inhibition [5]: inactive
inhibition [6]: Dose-dependent effect
Cmax [9]: 3100 ng/mL
IC50 [13]: > 200000 nM
CL/F [15]: 432 mL/min
inhibition [16]: inactive
inhibition [18]: Dose-dependent effect
AUC(0-inf) [21]: 30600 ng·h/mL
MRT [23]: 6.6 h
Compound: CN(C)[C@H](CS(C)(=O)=O)c1ccc(-c2ccc3ncnc(Nc4ccc(OCc5cccc(F)c5)c(Cl)c4)c3c2)o1
inhibition in vivo at 100 mg/kg [1]: 68%
Activity (BT-474 [7]): 16%
Activity (BT-474 [8]): 4%
Activity (BT-474 [10]): 1%
Activity (BT-474 [11]): 82%
Activity (BT-474 [12]): 70%
Activity (BT-474 [14]): 5%
IC50 (A-431): 634 nM
IC50 [17]: 18.4 nM
IC50 (BT-474 [19]): 28.8 nM
Activity (BT-474 [20]): 12%
Activity (BT-474 [22]): 8%
Activity (Mus musculus): Non-toxic
Activity (BT-474 [24]): 84%
